Experimental findings from ChEMBL document CHEMBL3611973, “Synthesis and biological evaluation of a novel betulinic acid derivative as an inducer of apoptosis in human colon carcinoma cells (HT-29)” (Eur J Med Chem, 2015) are described below.

One assay concerns U-937. Briefly: Cytotoxic activity against human U937 cells assessed as cell growth inhibition after 48 hrs by MTT assay. The conditions noted are these: U-937, 48 h. In kind it is functional, cell-based. In outline: (§1)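 Log-phase cells (1.25-2.5×10^4/100 µl; RPMI 1640, HepG2 in high-glucose DMEM, 10% FBS) given compound in DMSO (final <0.1%), 0-50 µM, 48 h, 37 °C, 5% CO2. MTT 4 h, DMSO solubilization, OD 540 nm minus background; viability relative to untreated; IC50 by graphical extrapolation, ≥3 experiments in duplicate.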

Another assay deals with HT-29. The assay can be described thus: Cytotoxic activity against human HT-29 cells assessed as cell growth inhibition after 48 hrs by MTT assay. Particulars: HT-29, 48 h. Type of assay: functional, cell-based. In outline:
as §1

In the next assay the test system is Jurkat. Briefly: Cytotoxic activity against human Jurkat cells assessed as cell growth inhibition after 48 hrs by MTT assay. In kind it is functional, cell-based. In a few lines:
as §1

A further assay relates to HepG2. Briefly: Cytotoxic activity against human HepG2 cells assessed as cell growth inhibition after 48 hrs by MTT assay. Type of assay: functional, cell-based. The conditions noted are these: HepG2, 48 h. In a few lines:
as §1

Another assay relates to MCF7. The assay can be described thus: Cytotoxic activity against human MCF7 cells assessed as cell growth inhibition after 48 hrs by MTT assay. In kind it is functional, cell-based. The conditions noted are these: MCF7, 48 h. In outline:
as §1

A further assay has as its system PBMC. The assay can be described thus: Cytotoxic activity against human PBMC cells assessed as cell growth inhibition after 48 hrs by MTT assay. Type of assay: cell-based. In outline: as §1

A value given as a limit tells only on which side of the number the result lay.

For the compound `C=C(C)[C@@H]1CC[C@]2(C(=O)O)CC[C@]3(C)[C@H](CC[C@@H]4[C@@]5(C)CC[C@H](OC(=O)Cn6cc(-c7c[nH]c(=O)[nH]c7=O)nn6)C(C)(C)[C@@H]5CC[C@]43C)[C@@H]12`, the IC50 in the assay on U-937, in the assay with HT-29, with Jurkat, in the assay on HepG2 and with MCF7 was over 50 µM in each case.

As for `C=C(C)[C@@H]1CC[C@]2(C(=O)O)CC[C@]3(C)[C@H](CC[C@@H]4[C@@]5(C)CC[C@H](OC(=O)Cn6cc(-c7ccc8[nH]ccc8c7)nn6)C(C)(C)[C@@H]5CC[C@]43C)[C@@H]12`, the 50% inhibitory concentration (IC50) in the assay on U-937, with HT-29, in the assay on Jurkat, with HepG2 and with MCF7 was over 50 µM in each case.

Take `C=C(C)[C@@H]1CC[C@]2(C(=O)O)CC[C@]3(C)[C@H](CC[C@@H]4[C@@]5(C)CC[C@H](OC(=O)Cn6cc(CO[C@@H]7[C@H]8OC(C)(C)O[C@H]8O[C@@H]7[C@H](O)CO)nn6)C(C)(C)[C@@H]5CC[C@]43C)[C@@H]12`: the IC50 in the assay with U-937, in the assay with HT-29, with Jurkat, in the assay with HepG2 and with MCF7 was over 50 µM throughout.

As for `C=C(C)[C@@H]1CC[C@]2(C(=O)O)CC[C@]3(C)[C@H](CC[C@@H]4[C@@]5(C)CC[C@H](OC(=O)Cn6cc(-c7ccc(C(=O)OC)cc7)nn6)C(C)(C)[C@@H]5CC[C@]43C)[C@@H]12`, the IC50 with U-937, in the assay on HT-29, with Jurkat, in the assay with HepG2 and in the assay with MCF7 was over 50 µM in each case.

For `C=C(C)[C@@H]1CC[C@]2(C(=O)O)CC[C@]3(C)[C@H](CC[C@@H]4[C@@]5(C)CC[C@H](OC(=O)Cn6cc(CO[C@@H]7[C@H]8OC(C)(C)O[C@H]8O[C@@H]7[C@H]7COC(C)(C)O7)nn6)C(C)(C)[C@@H]5CC[C@]43C)[C@@H]12`, the IC50 with U-937, in the assay on HT-29, with Jurkat, in the assay on HepG2 and in the assay with MCF7 was over 50 µM each time.

With `C=C(C)[C@@H]1CC[C@]2(C(=O)O)CC[C@]3(C)[C@H](CC[C@@H]4[C@@]5(C)CC[C@H](OC(=O)Cn6cc(-c7cnc(OC)nc7OC)nn6)C(C)(C)[C@@H]5CC[C@]43C)[C@@H]12`, the IC50 is 41.9 µM in the assay on U-937; 39.8 µM with HT-29; over 50 µM with Jurkat; over 50 µM in the assay on HepG2; 44.7 µM in the assay with MCF7; over 50 µM in the assay with PBMC.

`C=C(C)[C@@H]1CC[C@]2(C(=O)O)CC[C@]3(C)[C@H](CC[C@@H]4[C@@]5(C)CC[C@H](OC(=O)Cn6cc(-c7ccc(C(=O)OCC)cc7)nn6)C(C)(C)[C@@H]5CC[C@]43C)[C@@H]12`: the half-maximal inhibitory concentration (IC50) was 40.1 µM with U-937; over 50 µM with HT-29; over 50 µM with Jurkat; over 50 µM in the assay on HepG2; over 50 µM in the assay on MCF7.

Turning to `C=C(C)[C@@H]1CC[C@]2(C(=O)O)CC[C@]3(C)[C@H](CC[C@@H]4[C@@]5(C)CC[C@H](OC(=O)Cn6cc(-c7ccc([N+](=O)[O-])cc7)nn6)C(C)(C)[C@@H]5CC[C@]43C)[C@@H]12`, the IC50 is over 50 µM with U-937; over 50 µM in the assay with HT-29; 44.8 µM in the assay with Jurkat; 42.7 µM in the assay on HepG2; 45.7 µM in the assay on MCF7; over 50 µM in the assay on PBMC.

Take `C=C(C)[C@@H]1CC[C@]2(C(=O)O)CC[C@]3(C)[C@H](CC[C@@H]4[C@@]5(C)CC[C@H](OC(=O)Cn6cc(CCCC)nn6)C(C)(C)[C@@H]5CC[C@]43C)[C@@H]12`: the IC50 in the assay with U-937 is over 50 µM; with HT-29, over 50 µM; in the assay with Jurkat, over 50 µM; in the assay on HepG2 it was 49.8 µM; in the assay with MCF7, over 50 µM.

For the compound `C=C(C)[C@@H]1CC[C@]2(C(=O)O)CC[C@]3(C)[C@H](CC[C@@H]4[C@@]5(C)CC[C@H](OC(=O)Cn6ccnn6)C(C)(C)[C@@H]5CC[C@]43C)[C@@H]12`, the IC50 with U-937, with HT-29, in the assay on Jurkat, with HepG2, with MCF7 and in the assay with PBMC was over 50 µM each time.

Consider `C=C(C)[C@@H]1CC[C@]2(C(=O)O)CC[C@]3(C)[C@H](CC[C@@H]4[C@@]5(C)CC[C@H](OC(=O)Cn6cc(-c7ccccc7)nn6)C(C)(C)[C@@H]5CC[C@]43C)[C@@H]12`, for which the IC50 in the assay on U-937, with HT-29, in the assay on Jurkat, in the assay on HepG2, in the assay with MCF7 and with PBMC was over 50 µM in each case.
